# T cruzi inh: blocks replication of Trypanosoma cruzi; inhibition, % (test concentration not listed); AID 1885; 300,000 compounds, 1.4% hits; T. cruzi beta-gal in NIH3T3, luminescence, 90 h;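 active means mean inhibition across valid replicates above about 55%, limit read from the data; inconclusive means mean below that limit but half or more replicates reach it; inactive means mean below it, under half of replicates reach it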;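 further: signal also drops with host cell toxicity which is not excluded here; higher percent means less beta-gal luminescence so fewer parasites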
#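 Read-out: Parasite load inhibition, % | Test system: Mouse NIH/3T3 fibroblasts infected with β-gal-expressing T. cruzi Tulahuen C4 | Amount: 5,000 cells/well | Medium: DMEM, 2% fetal bovine serum | Signal: GalScreen β-gal luminescence, detergent lysis, 60 min | Timing: 3 h attach, ≥90 h co-culture | Also added: Tulahuen C4 trypomastigotes, 5000/well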
# Jurkat NFkB inh: inhibitors of the PMA/ionomycin-induced NF-kB reporter in Jurkat cells | PMA/ionomycin-induced NF-kB luciferase reporter, luminescence | inhibition, % at 4 µM | 330,000 compounds, 0.53% hits | AID 435003; in the data active means inhibition above about 50%
# HSF-1 act: increases HSF-1 driven luciferase reporter signal; activation, % at 9 µM; 300,000 compounds, 1.7% hits; AID 504408; NIH3T3-HGL HSF-1 luciferase reporter, MG132, 8 h; 100% = twice DMSO control signal;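 active means mean replicate activation of at least 50% with a set share of replicates each reaching 50%; inconclusive means only one of those two conditions met; inactive means mean below 50% and too few replicates reaching it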
# 697 NFkB inh: inhibitors of the PMA/ionomycin-induced NF-kB reporter in 697 B cells; 697 B-cell NF-kB luciferase reporter, 16 h; 330,000 compounds, 0.33% hits; inhibition, % at 4 µM; in the data active means inhibition above about 35%
# GPR7 antagonist: human neuropeptides B/W receptor 1 antagonism | GPR7-expressing cells, fluorescence antagonist assay | inhibition, % at 4.4 µM | 290,000 compounds, 1.1% hits; in the data active means inhibition above about 16%, passing the limit was not always enough;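 further: cells stimulated with the agonist NPW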
# Target sequence (P48145 whole entry, looked up): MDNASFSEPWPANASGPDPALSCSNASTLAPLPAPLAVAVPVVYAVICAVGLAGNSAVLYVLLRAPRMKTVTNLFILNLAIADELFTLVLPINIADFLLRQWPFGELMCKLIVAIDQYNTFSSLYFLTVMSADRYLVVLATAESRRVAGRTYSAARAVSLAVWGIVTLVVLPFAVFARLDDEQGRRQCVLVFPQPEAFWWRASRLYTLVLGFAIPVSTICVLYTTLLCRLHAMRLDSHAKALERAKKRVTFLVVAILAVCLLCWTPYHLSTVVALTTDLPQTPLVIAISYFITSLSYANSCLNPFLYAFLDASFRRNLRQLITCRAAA
# HSF1 inhib: HSF1 inhibition. activity change, negative = inhibition, % at 7.5 µM (by protocol). NIH3T3-HGL HSE-luciferase, MG132-induced, luminescence 8 h; hits give low values. AID 2098. 300,000 compounds, 0.77% hits;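 active means more than half of replicate wells show activity change below -50%, luminescence cut by over half; inconclusive means some wells, but at most half, below -50%; inactive means no replicate well below -50%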;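 further: luciferase reports HSF-1 transcriptional activity via heat shock element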
# Jurkat NFkB conf: inhibitors of the PMA/ionomycin-induced NF-kB reporter in Jurkat cells, retest | shares compounds with Jurkat NFkB inh | Jurkat NF-kB luciferase, 16 h | AID 435020 | 2,700 compounds, 27% hits | inhibition, % at 4 µM;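 active means inhibition reaching about 45% at 4 µM in either replicate, limit read from the data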
# 697 NFkB conf: inhibitors of the PMA/ionomycin-induced NF-kB reporter in 697 B cells, retest | shares compounds with 697 NFkB inh | inhibition, % at 4 µM | 697 B-cell NF-kB luciferase, 16 h | AID 449746 | 2,000 compounds, 35% hits; in the data active means inhibition mostly above about 28%, no sharp cut-off; inactive means mostly below about 22%
# A number is an active result; 0 = inactive; ? = inconclusive; - = no result given. This is a sample that favours compounds with a hit; in the whole collection about 4.8% have one here.
SMILES,T cruzi inh,Jurkat NFkB inh,HSF-1 act,697 NFkB inh,GPR7 antagonist,HSF1 inhib,Jurkat NFkB conf,others
CCOC(=O)c1ccc(NC(=S)N(CCCN2CCCC(C)C2)Cc2ccco2)cc1 (stereo not given),0,0,0,0,0,0,-,
C=C1C(=O)C=C2CN(C(=O)c3ccccc3)[C@@](Cc3ccc(F)cc3)(C(=O)OC)[C@@H]12,0,83,?,0,85,0,76,697 NFkB conf=0
CC(=O)/C(C#N)=C1\NC(=O)C(Cc2ccccc2Cl)S1 (stereo not given),0,0,0,0,0,0,-,697 NFkB conf=0
COc1ccc(CN(CC2CCC(C(=O)O)CC2)C(=S)Nc2cc(C)ccc2C)cc1 (stereo not given),-,-,-,-,0,-,-,
CC(C)(C)C(=O)/C(=C/c1ccncc1)n1cncn1,0,54.2,0,37.3,0,0,0,697 NFkB conf=42.1
CN1/C(=C\C(=O)c2cccc([N+](=O)[O-])c2)Sc2ccccc21,0,0,0,0,0,0,0,
c1ccc2c(c1)oc1c(Nc3ccc4c(c3)OCCO4)ncnc12,0,0,0,0,0,0,0,
CCOc1ccc(-c2nnc(-c3cccs3)o2)cc1,0,0,0,0,0,0,-,697 NFkB conf=0
Cc1ccc(S(=O)(=O)Nc2ccccc2-c2ccccc2)cc1,0,59,0,0,0,0,50,
CC(=O)c1ccc(NC(=O)c2cnn3ccccc23)cc1,0,0,0,36.4,0,?,-,697 NFkB conf=0
Cc1oc(-c2ccc(-c3ccccc3)cc2)nc1CN(C)C1CCOC1 (stereo not given),0,0,0,0,0,0,-,697 NFkB conf=0
COc1ccc(NC(=O)c2cccs2)cc1C(=O)N1CCN(c2ccccc2)CC1,0,52,0,0,0,0,0,
COc1ccc(CN2C(=O)CS/C2=N/N=C/c2ccccc2)cc1,0,0,0,0,0,0,-,
O=C(CN1C(=O)S/C(=C/C=C/c2ccccc2)C1=O)Nc1ccc(C(=O)O)cc1,0,0,0,0,0,0,-,
O=C(Nc1ncccc1O)c1ccc(Cl)c(S(=O)(=O)N2CCCCC2)c1,0,0,0,0,-,0,-,
O=C(Nc1ccc2ccccc2c1)c1ccc(Cl)cc1Cl,0,0,51,0,0,0,0,697 NFkB conf=0
O=C(NNC(=O)c1cc(O)c(O)c(O)c1)NC1CCCCC1,0,0,0,0,0,0,-,
Cc1ccsc1/C=N/Nc1nc2ccccc2s1,0,0,66.1,0,0,0,0,697 NFkB conf=0
Cc1cnc(NC(=O)Nc2ccc(Cl)cc2)s1,0,81.0,273.6,64.6,0,0,0,697 NFkB conf=49.2
O=C(COc1ccc(Oc2ccccc2)cc1)NCc1cn2ccccc2n1,0,63.3,0,0,0,0,0,
CCCOC(=O)/C(=C\c1ccc([N+](=O)[O-])o1)NC(=O)c1ccccc1,0,0,0,0,0,0,-,
COCc1cc(C)nc2sc(C(=O)Nc3ccccc3OC)c(N)c12,0,0,0,0,0,0,-,
COCc1ccc(C(=O)N2CCCC(CCC(=O)NCc3ccccc3F)C2)o1 (stereo not given),0,0,0,0,0,0,-,
N#Cc1nc(Nc2cccc(Cl)c2)c2ncn(C3CCCC3)c2n1,-,0,-,0,-,-,0,697 NFkB conf=0
Cc1ccc(NC(=O)C2CCN(S(=O)(=O)c3ccc4c(c3)OCCO4)CC2)c(O)c1,0,0,0,0,-,0,-,
SMILES,T cruzi inh,Jurkat NFkB inh,HSF-1 act,697 NFkB inh,GPR7 antagonist,HSF1 inhib,Jurkat NFkB conf,others
CCN(CC)S(=O)(=O)c1cccc(-c2nnc(SC(C)C(N)=O)n2CCc2ccccc2)c1 (stereo not given),0,0,0,0,0,0,-,
CC(C)(C)c1ccc(NC(=O)Nc2ccc(F)cc2)cc1,0,0,57,0,24,0,0,697 NFkB conf=0
O=C(CCN1C(=O)NC2(CCCC2)C1=O)Nc1ccc(-c2nc3ccccc3s2)cc1,-,0,-,0,-,-,0,697 NFkB conf=0
O=C(Nc1ccc(Cc2ccncc2)cc1)c1ccc(S(=O)(=O)N2CCCC2)cc1,0,50,0,0,0,0,47,
COc1ccc(-c2nc3ccccc3s2)cc1NC(C)=O,0,0,0,0,0,0,0,
Cc1ccc2nc(-c3ccc(NC(=O)CSc4ccccc4)cc3)[nH]c2c1,0,0,0,0,0,0,0,
CCOc1ccccc1CNC(=O)c1cc2oc3ccccc3c2n1CC,0,0,0,0,0,0,-,697 NFkB conf=0
CCOc1ccc2oc(C(=O)Nc3nccs3)c(C)c2c1,-,0,-,0,-,-,0,697 NFkB conf=0
Cc1oc(-c2ccccc2Cl)nc1CSCC(=O)N1CCCC1,0,0,0,0,0,0,-,697 NFkB conf=0
Cc1ccnc(NC(=O)CCCOc2cc(=O)n(C)c3ccccc23)c1,0,66,0,61,0,0,58,697 NFkB conf=48
CC(=O)Nc1ccc(C2=CC(=O)C[C@H](c3ccc(Cl)cc3)C2)cc1,-,0,-,0,-,-,-,
CC[C@H]1CCCCc2ccccc2[C@@H](C(=O)C[C@@H](O)CC(C)=O)OC1=O,-,0,-,0,-,-,-,
O=C(NC(=S)Nc1ccccn1)c1ccc(-c2ccccc2)cc1,0,0,0,0,0,0,0,697 NFkB conf=0
Cc1ccc(-c2cn(-c3ccccc3)c(=S)[nH]2)cc1C,0,0,0,0,0,-61,0,697 NFkB conf=0
COc1ccc(CCNc2ncnc3sc(C)cc23)cc1OC,0,60.9,0,68.3,0,0,73.4,697 NFkB conf=83.2
O=C(CSc1nnnn1C1CC2CCC1C2)Nc1ccnc2ccccc12 (stereo not given),-,83,-,95,23,-,71,697 NFkB conf=96
CC1(C(=O)Oc2ccccc2)Cc2ccccc2C(=O)O1 (stereo not given),0,0,0,0,0,0,-,
CCN(CC)c1ccc(NC(=O)CSc2nc(C3CC3)nc3ccccc23)cc1C,0,59,0,0,0,0,0,
O=C(Nc1ncc(Cc2ccc(SC(F)F)cc2)s1)c1ccc(OC(F)F)cc1,0,76,0,0,0,0,58,697 NFkB conf=0
O=C(Nc1ccc(OC(F)F)c(Cl)c1)c1ccccn1,0,0,70,0,0,0,0,
O=C(OCC(=O)N1CCC(c2ccccc2)=N1)c1ccc(Cl)s1,-,0,-,0,-,-,0,
CC(=O)/C(C#N)=C1\NC(=O)C(Cc2cc(Cl)ccc2Cl)S1 (stereo not given),0,0,0,0,0,0,-,697 NFkB conf=0
Cc1cccc(OCc2nnc(SCC(=O)N3CC(=O)Nc4ccccc43)o2)c1,0,0,0,0,0,0,-,
CC(C)N1CSC(=S)N(Cc2ccccc2)C1,0,0,0,0,0,0,-,
CCc1ccc(S(=O)(=O)/N=C2\C=C(Nc3ccc(O)cc3)C(=O)c3ccccc32)cc1,0,53.6,0,0,0,-95.2,52.1,
O=C1c2ccccc2C(=O)N1c1cccnc1,0,53.0,0,45.4,0,0,0,697 NFkB conf=0
CS(=O)(=O)N(CC(O)CON=C1c2ccccc2-c2ccccc21)c1ccc(F)cc1 (stereo not given),0,0,0,0,0,0,-,

# Source: PubChem BioAssay (several laboratories)
